Source: ChEMBL document CHEMBL4689842, “EUbOPEN Chemogenomics Library wave 1” (2021)

Tested on: HEK-293T
Assay: Multiplex assay against HEK293T;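 as to Population Tubulin-Different-Phenotype (%): share of the cells with healthy nuclei that show this phenotype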
Format: toxicity, cell-based
Conditions: human
In short: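 At seeding, live cells were stained with Hoechst33342, BioTracker Green Microtubule Cytoskeleton Dye, MitoTracker Red and Annexin V Alexa Fluor 680. After compound addition they were imaged on a CQ1 microscope at 37°C and 5% CO2, and CellPathfinder machine-learning gating sorted them into Hoechst high-intensity objects or normal cells, with normal cells further split into healthy, pyknosed or fragmented nuclei and pyknosed cells into mitotic or apoptotic. Tubulin, mitochondrial-mass and membrane-permeability phenotypes are given as per cents of cells with healthy nuclei.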

[1] = 12 h, 1 µM, compound concentration 1 uM, replicate 1
[2] = 12 h, 1 µM, compound concentration 1 uM, replicate 2
[3] = 12 h, 10 µM, compound concentration 10 uM, replicate 1
[4] = 12 h, 10 µM, compound concentration 10 uM, replicate 2
[5] = 24 h, 1 µM, compound concentration 1 uM, replicate 1
[6] = 24 h, 1 µM, compound concentration 1 uM, replicate 2
[7] = 24 h, 10 µM, compound concentration 10 uM, replicate 1
[8] = 24 h, 10 µM, compound concentration 10 uM, replicate 2
[9] = 48 h, 1 µM, compound concentration 1 uM, replicate 1
[10] = 48 h, 1 µM, compound concentration 1 uM, replicate 2
[11] = 48 h, 10 µM, compound concentration 10 uM, replicate 1
[12] = 48 h, 10 µM, compound concentration 10 uM, replicate 2

## Cc1c(P(=S)(c2ccccc2)c2ccccc2)n2ccccc2[n+]1C/C=C/c1ccccc1.[Br-]
[1]
  Population Apoptotic (%): 65%
  Population Fragmented Nuclei (%): 12%
  Population Healthy Nuclei (%): 24%
  Population Hoechst High Intensity Objects (%): 17%
  Population Membrane Permeable-Phenotype (%): 6%
  Population Mitochondria Different-Phenotype (%): 93%
  Population Mitotic Cells (%): 34%
  Population Normal (%): 82%
  Population Pyknosed Nuclei (%): 62%
  Population Tubulin-Different-Phenotype (%): 83%
  Total Cell Count: 211
[2]
  Population Apoptotic (%): 86%
  Population Fragmented Nuclei (%): 6%
  Population Healthy Nuclei (%): 30%
  Population Hoechst High Intensity Objects (%): 5%
  Population Membrane Permeable-Phenotype (%): 0%
  Population Mitochondria Different-Phenotype (%): 87%
  Population Mitotic Cells (%): 13%
  Population Normal (%): 94%
  Population Tubulin-Different-Phenotype (%): 77%
  Total Cell Count: 138
[3]
  Population Apoptotic (%): 34%
  Population Fragmented Nuclei (%): 31%
  Population Healthy Nuclei (%): 2%
  Population Hoechst High Intensity Objects (%): 21%
  Population Membrane Permeable-Phenotype (%): 14%
  Population Mitochondria Different-Phenotype (%): 28%
  Population Mitotic Cells (%): 65%
  Population Normal (%): 78%
  Population Pyknosed Nuclei (%): 65%
  Population Tubulin-Different-Phenotype (%): 100%
  Total Cell Count: 398
[4]
  Population Apoptotic (%): 82%
  Population Fragmented Nuclei (%): 9%
  Population Healthy Nuclei (%): 6%
  Population Hoechst High Intensity Objects (%): 14%
  Population Membrane Permeable-Phenotype (%): 0%
  Population Mitochondria Different-Phenotype (%): 54%
  Population Mitotic Cells (%): 17%
  Population Normal (%): 85%
  Population Pyknosed Nuclei (%): 84%
  Population Tubulin-Different-Phenotype (%): 90%
  Total Cell Count: 192
[5]
  Population Apoptotic (%): 62%
  Population Fragmented Nuclei (%): 20%
  Population Healthy Nuclei (%): 18%
  Population Hoechst High Intensity Objects (%): 19%
  Population Membrane Permeable-Phenotype (%): 3%
  Population Mitochondria Different-Phenotype (%): 90%
  Population Mitotic Cells (%): 37%
  Population Normal (%): 80%
  Population Pyknosed Nuclei (%): 61%
  Population Tubulin-Different-Phenotype (%): 87%
  Total Cell Count: 217
[6]
  Population Apoptotic (%): 88%
  Population Fragmented Nuclei (%): 6%
  Population Healthy Nuclei (%): 41%
  Population Hoechst High Intensity Objects (%): 7%
  Population Membrane Permeable-Phenotype (%): 0%
  Population Mitochondria Different-Phenotype (%): 98%
  Population Mitotic Cells (%): 11%
  Population Normal (%): 92%
  Population Pyknosed Nuclei (%): 51%
  Population Tubulin-Different-Phenotype (%): 85%
  Total Cell Count: 147
[7]
  Population Apoptotic (%): 52%
  Population Fragmented Nuclei (%): 36%
  Population Healthy Nuclei (%): 0%
  Population Hoechst High Intensity Objects (%): 21%
  Population Membrane Permeable-Phenotype (%): 0%
  Population Mitochondria Different-Phenotype (%): 100%
  Population Mitotic Cells (%): 47%
  Population Normal (%): 78%
  Population Pyknosed Nuclei (%): 62%
  Total Cell Count: 389
[8]
  Population Apoptotic (%): 86%
  Population Fragmented Nuclei (%): 12%
  Population Healthy Nuclei (%): 14%
  Population Hoechst High Intensity Objects (%): 13%
  Population Membrane Permeable-Phenotype (%): 16%
  Population Mitochondria Different-Phenotype (%): 72%
  Population Mitotic Cells (%): 13%
  Population Normal (%): 86%
  Population Pyknosed Nuclei (%): 72%
  Population Tubulin-Different-Phenotype (%): 100%
  Total Cell Count: 195
[9]
  Population Apoptotic (%): 69%
  Population Fragmented Nuclei (%): 24%
  Population Healthy Nuclei (%): 1%
  Population Hoechst High Intensity Objects (%): 22%
  Population Membrane Permeable-Phenotype (%): 0%
  Population Mitochondria Different-Phenotype (%): 0%
  Population Mitotic Cells (%): 30%
  Population Normal (%): 77%
  Population Pyknosed Nuclei (%): 73%
  Population Tubulin-Different-Phenotype (%): 66%
  Total Cell Count: 209
[10]
  Population Apoptotic (%): 92%
  Population Fragmented Nuclei (%): 7%
  Population Healthy Nuclei (%): 57%
  Population Hoechst High Intensity Objects (%): 8%
  Population Membrane Permeable-Phenotype (%): 4%
  Population Mitochondria Different-Phenotype (%): 91%
  Population Mitotic Cells (%): 8%
  Population Normal (%): 91%
  Population Pyknosed Nuclei (%): 34%
  Population Tubulin-Different-Phenotype (%): 89%
  Total Cell Count: 157
[11]
  Population Apoptotic (%): 65%
  Population Fragmented Nuclei (%): 45%
  Population Healthy Nuclei (%): 1%
  Population Hoechst High Intensity Objects (%): 22%
  Population Membrane Permeable-Phenotype (%): 0%
  Population Mitochondria Different-Phenotype (%): 100%
  Population Mitotic Cells (%): 34%
  Population Normal (%): 77%
  Population Pyknosed Nuclei (%): 53%
  Total Cell Count: 379
[12]
  Population Apoptotic (%): 95%
  Population Fragmented Nuclei (%): 12%
  Population Healthy Nuclei (%): 27%
  Population Hoechst High Intensity Objects (%): 14%
  Population Membrane Permeable-Phenotype (%): 9%
  Population Mitochondria Different-Phenotype (%): 95%
  Population Mitotic Cells (%): 4%
  Population Normal (%): 85%
  Population Pyknosed Nuclei (%): 59%
  Population Tubulin-Different-Phenotype (%): 100%
  Total Cell Count: 175
